Source: PubChem
PTEN del growth – growth suppression of PTEN-null HCT116, primary screen, cell-based, CellTiter-Glo. viability, % at 10 µM. HCT116 PTEN-null viability, 60 h; hits give low values. 140,000 tested, 1.2% active;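 active = viability at or below a set limit, 4 SD under the median of all tested compounds, cut at about 3.7% in these data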;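 also: PTEN knockout HCT116 line with beta catenin targeted HCT116 as companion control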
bCat KO growth – primary screen for growth suppressors in beta-catenin knockout HCT116 cells (colon tumor, human); 140,000 tested, 1.5% active; HCT116 beta-catenin knockout viability, CellTiter-Glo, 60 h; hits give low values; viability, % at 10 µM;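 active = viability at or under a set limit, the compound median less 4 SD, cut at about 6% in these data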
Fibroblast inh – antiproliferative effect on LL 47 fibroblasts – human, LL 47 cells, CellTiter-Glo luminescence, primary screen. AID 719, 2007. 85,000 tested, 1.1% active. viability, % at 10 µM. LL 47 human lung fibroblast viability, ATP luminescence; hits give low values;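 active = viability at or below 50% in the single dose screen; inactive = viability above 50%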;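 also: compound exposure lasted 72 h before the ATP readout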
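test system = LL 47 human lung fibroblasts | amount = 1,150 fibroblasts seeded per well | medium = 15% FBS in IMEM | times = overnight cell rest, 72 h compound treatment at 37 °C | measured by = CellTiter-Glo luminescence measuring cellular ATP | read-out = viability percentage against median untreated-cell control | benchmarks = cell-only wells, no compound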
H69AR inhibit – proliferation blockers of H69AR lung cancer cells, primary screen, cell-based, human, 86K library. 85,000 tested, 6% active. H69AR lung tumor viability, ATP luminescence, 72 h; hits give low values. viability, % at 10 µM. AID 598, 2007;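 active = viability at or below 40%; inactive = viability above 40%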;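 also: multidrug resistant small cell line overexpressing MRP-1 efflux transporter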
PTK2B oligo ant – antagonists of Pyk2 self-association, primary screen, Q293 cells, FERM NanoBiT luminescence, HTS | 99,000 tested, 0.83% active | z-score (the deposit names both 25 µM and 10 µM) | hits give low values | AID 1347419, 2020;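 active = Z-score of -3 or lower, scaled per plate to the spread of control and sample wells; inactive = z-score above -3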;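 also: negative z-score means lost luminescence so less FERM oligomerization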
Target sequence (Q14289 whole entry, looked up): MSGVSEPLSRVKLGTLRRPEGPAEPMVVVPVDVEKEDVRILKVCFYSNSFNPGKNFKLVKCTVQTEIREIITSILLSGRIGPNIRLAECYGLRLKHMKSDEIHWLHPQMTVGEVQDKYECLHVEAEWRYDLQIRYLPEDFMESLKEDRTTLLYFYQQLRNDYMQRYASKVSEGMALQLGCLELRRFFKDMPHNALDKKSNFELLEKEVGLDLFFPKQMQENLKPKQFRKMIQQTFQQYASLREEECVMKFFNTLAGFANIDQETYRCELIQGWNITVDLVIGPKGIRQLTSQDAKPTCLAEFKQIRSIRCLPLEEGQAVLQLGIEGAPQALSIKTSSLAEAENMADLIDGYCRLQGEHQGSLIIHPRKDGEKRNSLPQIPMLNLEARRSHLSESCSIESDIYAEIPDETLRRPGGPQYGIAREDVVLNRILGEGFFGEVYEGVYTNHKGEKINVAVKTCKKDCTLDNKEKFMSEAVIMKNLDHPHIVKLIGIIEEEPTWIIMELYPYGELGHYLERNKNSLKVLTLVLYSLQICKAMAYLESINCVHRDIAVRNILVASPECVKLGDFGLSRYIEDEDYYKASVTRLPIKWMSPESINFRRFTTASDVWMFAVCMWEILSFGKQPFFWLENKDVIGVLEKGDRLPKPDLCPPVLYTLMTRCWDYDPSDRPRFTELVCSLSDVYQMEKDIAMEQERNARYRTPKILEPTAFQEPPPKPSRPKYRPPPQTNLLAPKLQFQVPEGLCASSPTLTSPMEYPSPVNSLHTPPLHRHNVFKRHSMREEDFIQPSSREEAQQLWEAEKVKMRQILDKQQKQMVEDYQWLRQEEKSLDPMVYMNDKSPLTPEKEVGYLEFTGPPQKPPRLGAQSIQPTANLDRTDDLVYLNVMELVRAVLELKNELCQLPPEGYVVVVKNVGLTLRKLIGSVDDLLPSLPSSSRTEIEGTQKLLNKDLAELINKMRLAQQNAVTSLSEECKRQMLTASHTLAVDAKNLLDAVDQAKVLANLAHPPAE
HUVEC prolif 384 – inhibitors of HUVEC proliferation, primary screen, cell-based, 384-well; CellTiter-Glo luminescence, 72 h; hits give low values; viability, % at 10 µM (by protocol); 86,000 tested, 1.1% active; AID 648, 2007;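 active = viability at or below 30%; inactive = viability above 30%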
Of the large screens only hits and unclear results are named; the others gave an inactive call. This is one part of a sample in which hits are shown more often than they occur.

CCN(CC)c1ncc(C)c(=O)[nH]1	none
O=C(O)c1ccc(N2CCCCC2)cc1	none
COc1ccc(CN2CCn3ncc(C(=O)Nc4cc(C)cc(C)c4)c3C2=O)cc1	HUVEC prolif 384 10.3
CCOC(=O)c1sc(NC(=O)CSc2nc3c(cc2C#N)CCC3)c(C#N)c1C	none (no result: PTEN del growth, bCat KO growth, PTK2B oligo ant)
COc1ccc(N2CC(C(=O)Nc3nnc(SCc4ccccn4)s3)CC2=O)cc1 (stereo not drawn)	none (no result: Fibroblast inh, H69AR inhibit, PTK2B oligo ant, HUVEC prolif 384)
O=C(Nc1ccc2c(c1)OCO2)c1nn(-c2ccccc2)c(=O)c2ccccc12	none (no result: Fibroblast inh)
CCOC(=O)c1c(NC(=O)c2cc(-c3ccc(Cl)s3)nc3ccccc23)sc(C(N)=O)c1C	PTEN del growth 1.2, bCat KO growth 3.6 (no result: Fibroblast inh, H69AR inhibit, PTK2B oligo ant, HUVEC prolif 384)
Cc1nnc(NC(=O)C2CCCN(c3ncccn3)C2)s1 (stereo not drawn)	none
CC1CCCN(S(=O)(=O)c2ccc(NC(=O)Cn3nnc(-c4ccccc4F)n3)cc2)C1 (stereo not drawn)	none
CCC(=O)Nc1ccc(/C(C)=N\NS(=O)(=O)c2ccc(C)cc2)cc1	none (no result: Fibroblast inh, H69AR inhibit, HUVEC prolif 384)
Cc1ccc(N=c2ssnc2Cl)cc1	H69AR inhibit 2.4
CC1=CC(C)(C)Nc2ccc(OC(=O)C(C)N3C(=O)c4ccccc4C3=O)cc21 (stereo not drawn)	PTEN del growth 1.3, bCat KO growth 2.0 (no result: Fibroblast inh, H69AR inhibit, HUVEC prolif 384)
Cc1ccc(C2CC2C(=O)NNC(=S)Nc2ccc(Cl)cc2)cc1 (stereo not drawn)	none
CCOC(=O)C(NCc1ccc(OC)cc1)(NC(C)=O)C(F)(F)F (stereo not drawn)	none (no result: Fibroblast inh, H69AR inhibit, PTK2B oligo ant, HUVEC prolif 384)
COC(=O)c1ccc2c(c1)S(=O)(=O)NC(=NCc1ccco1)S2	none
Cc1nc(N2CCN(c3ccccc3)CC2)[nH]c(=O)c1Cc1cccc2ccccc12	H69AR inhibit 21.7 (no result: PTK2B oligo ant)
Cc1ccc(C)c(S(=O)(=O)Nc2ccccc2C(=O)Nc2ccc(S(=O)(=O)Nc3ncccn3)cc2)c1	none (no result: Fibroblast inh, H69AR inhibit, PTK2B oligo ant, HUVEC prolif 384)
Cc1cc(Cl)ccc1N=c1ssnc1Cl	H69AR inhibit 2.2
COc1ccc(OC)c(C(=O)COC(=O)c2ccc(C)o2)c1	none
CCOC(=O)c1cc(C)sc1NC(=O)c1ccc(Cl)s1	none
O=C(c1ccco1)N1CCN(C(c2ccccc2Cl)c2nnnn2Cc2ccco2)CC1 (stereo not drawn)	none
CCOc1nc(NCCc2ccc(OC)c(OC)c2)nc(N2CCN(c3ccc(OC)cc3)CC2)n1	none
O=C(OCC#CCSc1nnc(-c2cccc3ccccc23)o1)c1cccs1	H69AR inhibit 34.6
COc1cc(N=c2ssnc2Cl)c(OC)cc1Cl	Fibroblast inh 44.0, H69AR inhibit 1.1
Cc1c(C#N)c2ccccc2n1CC(=O)NCCc1c[nH]c2ccccc12	H69AR inhibit 36.6 (no result: PTK2B oligo ant)
COc1cc(/C=C2\C(=O)N(CCC#N)N=C2C)c(Br)cc1OC(C)C	H69AR inhibit 16
C#CCSc1nnc(-c2cccc3ccccc23)o1	H69AR inhibit 20.9 (no result: PTEN del growth, bCat KO growth)
CN(C)c1cccc(C(=O)OCC(=O)Nc2ccccc2Sc2ccccc2)c1	none (no result: Fibroblast inh, H69AR inhibit, PTK2B oligo ant, HUVEC prolif 384)
CN(C)CCCNC(=O)c1ccc(-c2nc(-c3ccc(Cl)cc3)cs2)cc1	PTEN del growth 1.5, bCat KO growth 1.3 (no result: Fibroblast inh, H69AR inhibit, HUVEC prolif 384)
CCCOc1ccc(/C=N/Nc2ccccc2[N+](=O)[O-])c(OCCC)c1	none (no result: Fibroblast inh, H69AR inhibit, PTK2B oligo ant, HUVEC prolif 384)
Cc1c(CCC(C)C)c(=O)n2c([nH]c3ccccc32)c1C#N	H69AR inhibit 31.1
CC12CN3CC(C)(CN(C1)C31C(=O)N(Cc3ccccc3)c3ccccc31)C2=O (stereo not drawn)	none (no result: PTEN del growth, bCat KO growth, PTK2B oligo ant)
O=C(NCC1CCCO1)c1onc(CSc2cccc3ccccc23)c1C(=O)O (stereo not drawn)	none (no result: Fibroblast inh, H69AR inhibit, PTK2B oligo ant, HUVEC prolif 384)
COc1cc(C(=O)Nc2cc(-c3nc4cc(C)ccc4o3)ccc2C)cc(OC)c1OC	H69AR inhibit 30
CN1CCN(c2ccc(Cl)cc2NC(=O)c2nn(-c3ccccc3)c(=O)c3ccccc23)CC1	H69AR inhibit 4.9
CN(C)CCCNC(=O)c1ccccn1	none
O=C(Oc1ccc2c(c1)OCO2)c1cc2c(s1)CCC2	PTEN del growth 2.1, bCat KO growth 2.6
Cc1cc(=O)n2nc(-c3ccccc3)sc2n1	none
CCOc1ccc(-c2cc(C(=O)N3CCN(c4ccccn4)CC3)c3ccccc3n2)cc1	H69AR inhibit 18.4
Nc1ccc2nc(-c3ccccc3)[nH]c2c1	H69AR inhibit 33.3
COc1ccc(OC)c(-c2cc(C(=O)N3CCN(c4ncccn4)CC3)c3ccccc3n2)c1	H69AR inhibit 29.7
CC(=O)NCCc1nc2ccccc2n1Cc1ccccc1	none (no result: PTK2B oligo ant)
COc1ccc(Nc2nc(NCc3ccco3)nc(N/N=C/c3ccccc3)n2)cc1	PTK2B oligo ant -3.2 (no result: Fibroblast inh, H69AR inhibit, HUVEC prolif 384)
C=C(C)COc1ccc(-c2[nH]ncc2-c2ccccc2OC)c(O)c1	H69AR inhibit 6.0
COc1ccc(S(=O)(=O)n2nc(OC(=O)c3c(-c4ccccc4Cl)noc3C)cc2N)cc1	H69AR inhibit 28.1
CCOc1ccc(-c2[nH]ncc2-c2ccc(OC)c(OC)c2)c(O)c1	H69AR inhibit 14.4
CC1CCN(c2ccc(C(=O)O)cc2NS(=O)(=O)c2ccc(Br)cc2)CC1	none (no result: Fibroblast inh, H69AR inhibit, HUVEC prolif 384)
O=C(CN1C2CCCC1CC(NC(=O)c1ccccc1)C2)Nc1nccs1 (stereo not drawn)	none
Cc1cc2nc(C)n(CCCN)c2cc1C	H69AR inhibit 13.1
Cn1c(=O)c2c(nc(N/N=C/c3ccc(OC(=O)c4ccco4)cc3)n2Cc2ccccc2)n(C)c1=O	none (no result: Fibroblast inh, H69AR inhibit, PTK2B oligo ant, HUVEC prolif 384)
COc1ccc(CNC(=O)C(C#N)c2nc3ccccc3nc2N2CCN(C)CC2)cc1 (stereo not drawn)	H69AR inhibit 34.1, HUVEC prolif 384 4.2
